Most compounds without a hit are left out; they make up all but 9.6% or so of the library.
APP transl inh: APP translation inhibition; inhibition, % at 2 µM; AID 1285; SH-SY5Y APP 5'UTR-luciferase reporter, luminescence; actives 0.82% (n = 190,000);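 active = inhibition above a set limit, derived from the sample mean plus 3 SD, cut at about 45% in these data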
L major viab: Leishmania major promastigote growth inhibition | Leishmania major promastigotes, resazurin fluorescence viability | inhibition, % at 10 µM | actives 9% (n = 200,000); in the data active = inhibition above about 50%;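 also: promastigotes grown with compound for 44 hours at 28 °C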
BaF3 parental: reduces parental Ba/F3 cell viability, JAK2V617F counter-screen. CellTiter-Glo ATP luminescence. actives 1.1% (n = 220,000). AID 1486. inhibition, % at 5.6 µM;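 active = inhibition above a per-campaign cutoff, the mean inhibition of all tested compounds plus 3 SD, cut at about 27% in these data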;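 also: 0% = DMSO wells and 100% = JAK Inhibitor I control wells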
Ba/F3 V617F tox: reduce viability of Ba/F3 cells dependent on JAK2V617F. Ba/F3 EpoR-JAK2V617F viability, ATP luminescence. inhibition, % at 5.6 µM. actives 1.1% (n = 220,000);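 active = inhibition above the campaign mean plus 3 SD over all tested compounds, cut at about 24% in these data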;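 also: cytokine-independent growth of Ba/F3 cells driven by EpoR plus mutant JAK2; 0% = DMSO-treated cells and 100% = JAK inhibitor I control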
b-catenin transl: modulators of beta-catenin nuclear translocation; HeLa beta-catenin nuclear translocation, immunofluorescence imaging; actives 0.3% (n = 190,000); AID 1665; nuclear translocation activity, % at 5 µM;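 active = nuclear translocation activity above 50% at 5 µM, with a well cell count of 50 or more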;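 also: per-cell ratio of nuclear to cytoplasmic median beta-catenin stain intensity; plate controls were DMSO negative control for no effect and GSK-3 inhibitor IX positive control for full effect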
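assay system = human HeLa cells, endogenous beta-catenin | times = compound treatment 24 h, 37°C, 5% CO2 | detection = Anti-beta-catenin immunofluorescence on PFA-fixed, Triton-permeabilized cells, DAPI nuclei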
MT stabilizer: stabilizes microtubules in HeLa cells. actives 0.83% (n = 200,000). % tubulin-high responders, % at 10 µM. HeLa tubulin immunostaining HCS, 24 h; share of cells brighter than vehicle mean+2SD;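 active = plate Z-score above 3 for both tubulin-high and condensed-nucleus cell shares, with cell loss under 80%, at 10 µM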;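 also: anti alpha tubulin signal scored within the nucleus-defined area of each cell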
Active calls of the source: *; x = not tested or not shown.

SMILES	APP transl inh	L major viab	BaF3 parental	Ba/F3 V617F tox	b-catenin transl	MT stabilizer
O=C1NC(=S)S/C1=C\C=C\c1ccc([N+](=O)[O-])o1	x	x	8.6	30.7*	5.5	x
CCn1nc(C(=O)NNC(=O)COc2ccccc2C)c2ccccc2c1=O	1.1	-3.8	-3.0	-1.9	2.7	3.6
C/C(=N\OC(=O)c1ccc(Br)cc1)c1ccccn1	-2.3	88.0*	-0.8	-6.0	x	3.2
Nc1c(Cl)c(Cl)nc(C(=O)N/N=C/c2cccnc2)c1Cl	x	x	-5.2	-3.3	-4.8	x
COc1ccc(-n2cc(CN3CCCC3)c(-c3cccc(F)c3)n2)cc1	-4.7	44.4	1.0	-1.6	-0.3	3.5
COc1ccccc1OCCC(=O)OCC(=O)NC(C)c1ccccc1 (stereo not drawn)	-1.4	-3.9	6.0	-2.3	-0.7	6.3
O=C(NCC(=O)N(c1ccc2c(c1)OCCO2)C(C(=O)NC1CCCC1)c1ccco1)c1ccco1 (stereo not drawn)	-6.1	-7.3	8.2	-0.1	-3.2	3.1
O=S1(=O)CCC(NC(=S)NC2CCS(=O)(=O)C2)C1 (stereo not drawn)	12.3	-2.0	39.4*	52.0*	-1.3	2.4
CCCN1C(=O)c2ccccc2NC1c1ccc(C)cc1 (stereo not drawn)	1.8	11.8	9.6	2.4	-0.7	2.0
C=CCN(CC=C)CCOc1ccccc1F	-9.1	30.5	3.4	-3.1	-1.4	3.4
O=C(CCl)N1CCN2C(=O)c3ccccc3C12c1ccc(Cl)cc1 (stereo not drawn)	-19.7	100.4*	9.1	1.2	-0.2	8.6
Cc1ccc(/C=C/C(=O)c2cc(Br)ccc2OC(=O)c2ccco2)cc1	50.6*	87.5*	1.2	-4.5	0.1	1.9
COc1ccc(S(=O)(=O)N2CCCN(Cc3cccc(F)c3)CC2)cc1	-11.1	89.7*	5.8	1.2	x	1.7
CCc1ccc(NC(=O)CC2C(=O)N(c3ccc(C)cc3)C(=O)N2CCc2ccncc2)cc1 (stereo not drawn)	7.7	51.4*	1.9	2.4	-2.3	1.9
CC1=C(C(=O)OC2CCCC2)C(c2ccc(C)o2)C2=C(CC(c3cccs3)CC2=O)N1 (stereo not drawn)	-5.0	83.4*	-2.9	1.4	-0.6	2.3
CN(C)C(=O)CN1CCN(Cc2nc(CC3CC3)no2)CC1	x	x	0.4	-3.0	-0.8	x
Oc1ccc(Cl)cc1-c1cc(-c2ccco2)[nH]n1	11.9	90.3*	3.7	-4.9	2.7	4.2
CCOc1ccc(NC(=O)CN2CCC(n3cnc4cc(F)ccc43)CC2)cc1	-13.2	44.8	6.2	3.5	-2.7	2.3
c1ccc(CCCCNCC2COc3ccccc3O2)cc1 (stereo not drawn)	-20.0	86.8*	6.1	-0.7	1.6	11.3
O=C(CN1CCOCC1)N1CCN(c2nnc(-c3ccccc3)c3ccccc23)CC1	19.2	1.6	5.8	2.8	x	1.7
COc1ccc(/C=C/C(=O)c2ccc3c4c(cccc24)CC3)cc1	-6.4	9.6	7.7	-2.8	-2.1	5.8
CSc1nc2ccccc2nc1N(C)S(=O)(=O)c1ccc(C)cc1	x	x	-4.7	0.9	-0.4	x
CCc1ccc(OCC(O)CN2CCC(CN3C(=O)c4cccc5cccc(c45)C3=O)CC2)cc1 (stereo not drawn)	26.1	100.3*	9.2	3.5	x	4.7
O=C(NNc1nc2cc3c(cc2s1)OCO3)c1ccc(F)cc1	5.1	77.1*	-0.6	-5.9	-1.5	4.5
CCCCCCCCNC(=O)c1cccnc1SCC(=O)Nc1ccc(OC)cc1OC	-26.9	85.9*	12.2	4.8	-2.9	2.3
SMILES	APP transl inh	L major viab	BaF3 parental	Ba/F3 V617F tox	b-catenin transl	MT stabilizer
COc1ccc(-c2cn3c(C)c(C(=O)Nc4ccncc4)sc3n2)cc1	-17.3	100.0*	8.9	-3.3	x	1.4
OCCN1CN=C(Nc2nc3ccccc3s2)NC1	-4.9	-0.2	-1.2	-1.2	5.0	3.1
CCN(CC)CC(C)CNC(=O)CC(C(=O)N1CCc2ccccc21)n1ccnc1 (stereo not drawn)	-5.1	-4.4	2.4	-5.0	-0.1	1.9
N=c1c2c(-c3ccccc3)c(-c3ccccc3)n(Cc3ccco3)c2ncn1CCN1CCOCC1	-8.0	99.7*	4.7	1.2	-2.6	4.1
COc1cccc(CNC(=O)CCC2CCCN(Cc3cc(Cl)ccc3O)C2)c1 (stereo not drawn)	-23.7	9.4	-0.4	0.1	-0.2	1.7
CN(C)CCNc1ccc(-c2nn(C)c(=O)c3ccccc23)cc1[N+](=O)[O-]	6.8	90.2*	8.0	4.8	0.9	4.1
COc1cccc(Nc2cc(C)nc3ccccc23)c1	5.3	87.5*	6.1	1.0	-1.6	1.6
